Measured values gathered from unrelated publications.
Lines come from different studies, so protocols differ.
Target: Cyclin-dependent kinase 11A (CDK11A, Homo sapiens, UniProt Q9UQ88)
One construct used (Q9UQ88 1-783): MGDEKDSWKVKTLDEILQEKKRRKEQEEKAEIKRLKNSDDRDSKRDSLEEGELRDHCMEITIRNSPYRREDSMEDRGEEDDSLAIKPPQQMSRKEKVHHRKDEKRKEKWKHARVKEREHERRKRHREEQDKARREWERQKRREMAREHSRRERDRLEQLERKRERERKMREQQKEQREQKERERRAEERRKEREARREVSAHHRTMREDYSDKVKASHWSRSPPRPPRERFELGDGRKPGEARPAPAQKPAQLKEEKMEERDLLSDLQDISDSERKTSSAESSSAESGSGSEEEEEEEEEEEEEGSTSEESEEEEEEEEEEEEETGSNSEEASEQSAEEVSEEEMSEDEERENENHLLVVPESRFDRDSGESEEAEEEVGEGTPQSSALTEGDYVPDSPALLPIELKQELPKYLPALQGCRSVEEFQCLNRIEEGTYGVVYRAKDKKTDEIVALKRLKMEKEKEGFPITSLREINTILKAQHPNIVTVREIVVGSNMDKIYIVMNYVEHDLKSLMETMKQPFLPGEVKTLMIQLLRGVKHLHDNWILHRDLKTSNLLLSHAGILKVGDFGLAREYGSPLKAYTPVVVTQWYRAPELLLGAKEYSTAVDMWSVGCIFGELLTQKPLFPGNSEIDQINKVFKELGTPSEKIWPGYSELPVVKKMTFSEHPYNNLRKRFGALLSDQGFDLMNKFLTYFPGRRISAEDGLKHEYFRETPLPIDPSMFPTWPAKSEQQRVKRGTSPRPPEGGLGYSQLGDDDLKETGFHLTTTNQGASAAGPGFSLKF

Structure (SMILES) | assay | conditions | remaining binding [%]
Cc1cnc(Nc2ccc(C(=O)N3CCC(N4CCCC4)CC3)cc2)nc1-c1cc2ccccc2s1 | binding, competition with immobilised ligand | 1 µM | 100
O=C(Nc1cccnn1)N1CCC(=Cc2cccc(Oc3ccc(C(F)(F)F)cn3)c2)CC1 | cell-free assay, competition with immobilised ligand | 1 µM | 82
CNC(=O)[C@@H]1CC[C@@H](n2c(-c3ccc4cnccc4c3)nc3ccc(C(=O)NCc4cccc(C(N)=O)c4)cc32)C1 | binding, competition with immobilised ligand | 1 µM | 100
O=C(NCCCN1CCOCC1)c1ccc(Nc2ncc(Cl)c(-c3ccc(Cl)s3)n2)cc1 | binding, competition with immobilised ligand | 1 µM | 23
CN(C)c1nccc(-c2cnc3ncccn23)n1 | binding | 1 µM | 100
CN1CCN(c2cnc3c(C4CCN(C(=O)c5ccc(OC(F)(F)F)cc5N)CC4)ncnc3c2)CC1 | binding, competition with immobilised ligand | 1 µM | 61
Nc1ncc2c(n1)-c1c([nH]c3ccc(C#CC4CC4)cc13)CCCC2 | binding, competition with immobilised ligand | 1 µM | 93
CSc1cccnc1N1CCN(Cc2nc3ccccc3[nH]2)CC1 | binding, competition with immobilised ligand | 1 µM | 100
CC1CCCN1c1nccc(-c2cnn3ncccc23)n1 (stereo not drawn) | binding | 1 µM | 100
CCC(=O)N[C@@H]1CC[C@H](C(=O)N(C)c2ccc(-c3nc4ccccc4o3)cc2)C1 | binding, competition with immobilised ligand | 1 µM | 100
COc1ncc2cc3ccccc3nc2c1C#N | binding, competition with immobilised ligand | 5 µM | 93
COc1cnc(Nc2cccc(S(N)(=O)=O)c2)nc1N1CCN(c2ccccc2)C(=O)C1 | binding, competition with immobilised ligand | 1 µM | 100
NS(=O)(=O)c1cc(NC(=O)C2(c3ccccc3Cl)CC2)ccc1Oc1cccc(Cl)c1 | binding, competition with immobilised ligand | 1 µM | 73
Cc1cnn2ncc(-c3ccnc(N(C)C)n3)c2c1 | binding | 1 µM | 100
O=C(c1ccc(Nc2nccc(-c3cc4ccccc4s3)n2)cc1)N1CCC(N2CCCC2)CC1 | binding, competition with immobilised ligand | 1 µM | 80
CN(C)c1ncc(F)c(-c2cnn3ncccc23)n1 | binding | 1 µM | 97
O=C(Nc1c[nH]nc1C(=O)NC1CCNCC1)c1cc(F)cc(F)c1 | binding, competition with immobilised ligand | 1 µM | 100
N[C@@H]1CCN(c2nccc(-c3cnn4ncccc34)n2)C1 | binding | 1 µM | 98
CNC(=O)Nc1ccc2c(c1)[C@@]1(CC2)OC(=O)N(CC(=O)N(Cc2ccc(F)cc2)[C@@H](C)C(F)(F)F)C1=O | binding, competition with immobilised ligand | 1 µM | 94
C[C@H]1CCN(c2nccc(-c3cnn4ncccc34)n2)C1 | binding | 1 µM | 81
c1cncc(-c2cccc(Nc3nccc(NC4CCCCC4)n3)c2)c1 | binding, competition with immobilised ligand | 10 µM | 98
